Only some compounds are listed: those with a hit (about 2.1% of all), similar ones and a draw of the others.
KLF5 inh: KLF5 expression inhibitors, primary screen, DLD-1 cells, luminescence; inhibition, % at 5 µM; 0.23% of 290,000 active; DLD-1 KLF5 promoter-luciferase reporter;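 active = inhibition above a per-plate limit of that plate's mean compound inhibition plus 3 SD, cut at about 60% in these data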;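 also: 0% = DMSO wells and 100% = LY294002 at 200 µM; higher means less KLF5 promoter-driven luciferase light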
bCat nuc transl: modulators of beta-catenin nuclear translocation, primary screen, imaging, HeLa cells, immunofluorescence, high-content; AID 1665, 2009; nuclear translocation activity, % at 5 µM; 0.3% of 190,000 active;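 active = nuclear translocation activity above 50% at 5 µM, with a well cell count of 50 or more; inconclusive = wells under 50 cells across six images, flagged as toxic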;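 also: per-cell ratio of nuclear to cytoplasmic median beta-catenin stain intensity; plate controls were DMSO negative control for no effect and GSK-3 inhibitor IX positive control for full effect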
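System: Human HeLa cells, endogenous beta-catenin | Compound dosing: 5 µM primary, 0.02–20 µM confirmation | Timing: 24 h compound exposure at 37°C, 5% CO2 | Measured by: Fluorescence imaging of beta-catenin antibody stain plus DAPI | Read-out basis: % activation of per-cell nuclear versus cytoplasmic median beta-catenin signal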
MT stabilizer: microtubule stabilizers in HeLa cells, primary screen, imaging, high-content imaging; AID 2205, 2009; 0.83% of 200,000 active; HeLa tubulin immunostaining HCS, 24 h; share of cells brighter than vehicle mean+2SD; % tubulin-high responders, % at 10 µM;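 active = plate Z-score above 3 for both tubulin-high and condensed-nucleus cell shares, with cell loss under 80%, at 10 µM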;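 also: anti alpha tubulin signal scored within the nucleus-defined area of each cell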
Ba/F3 V617F tox: reduced viability of JAK2V617F-dependent Ba/F3 cells, primary screen, JAK2V617F inhibitor project, cell-based, Ba/F3 EpoR-JAK2V617F, luminescence; ATP luminescence; 1.1% of 220,000 active; AID 1446, 2008; inhibition, % at 5.6 µM;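 active = inhibition above the campaign mean plus 3 SD over all tested compounds, cut at about 24% in these data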;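 also: cytokine-independent growth of Ba/F3 cells driven by EpoR plus mutant JAK2; 0% = DMSO-treated cells and 100% = JAK inhibitor I control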
BaF3 tox: parental Ba/F3 cell viability inhibition, counter-screen for JAK2V617F inhibitor project, murine pro-B, CellTiter-Glo luminescence | inhibition, % at 5.6 µM | 1.1% of 220,000 active | CellTiter-Glo ATP luminescence | AID 1486, 2009;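 active = inhibition above a per-campaign cutoff, the mean inhibition of all tested compounds plus 3 SD, cut at about 27% in these data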;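 also: 0% = DMSO wells and 100% = JAK Inhibitor I control wells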
IEC-6 cytotox: cytotoxicity in IEC-6 intestinal epithelial cells, primary screen, cytotoxicity control for KLF5 inhibitor project, cell-based, luminescence; IEC-6 cytotoxicity, luminescence viability; inhibition, % at 5 µM; 0.78% of 290,000 active; AID 1825, 2009; in the data active = inhibition above about 22%;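 also: 0% = plate median of test compound wells and 100% = cytotoxic reference compound wells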
* hit, by the source's call; ? = inconclusive; nt = not tested or not shown.

SMILES | KLF5 inh | bCat nuc transl | MT stabilizer | Ba/F3 V617F tox | BaF3 tox | IEC-6 cytotox
CS(=O)(=O)Nc1ccc(C(=O)Nc2ccccc2-c2ccccc2)cc1 | -5.9 | nt | nt | nt | nt | -1.5
C=Cn1ccnc1P(=S)(c1ccc2c(c1)c1ccccc1n2CC)c1nccn1C=C | -9.4 | -0.4 | 17.2 | 0.7 | 4.5 | -7.1
COc1cccc(N/C(SC)=C(/C#N)C(=O)NCc2cccs2)c1 | 7.8 | -0.4 | 2.4 | 4.4 | 7.7 | 2.3
Cc1cccc(NC(=S)N/N=C/c2c[nH]c3ccccc23)c1 | 4.6 | nt | 14.2* | -4.9 | -0.8 | 12.0
COc1cc(/C=N/NC(N)=S)ccc1OCc1ccc(C)cc1 | -54.5 | nt | 3.8 | 60.2* | 48.5* | 4.7
COc1cccc(-c2nnc3sc(-c4ccc(C)cc4)nn23)c1 | 3.6 | 67.6* | 33.1* | -0.2 | 5.5 | -2.0
CCOc1ccc(NC(=O)CC)cc1 | -12.1 | 0.4 | 1.0 | -1.8 | 5.0 | -1.9
Cc1ccccc1N=C/C=C1\N(C)c2ccccc2C1(C)C | -18.0 | -0.1 | 1.5 | 0.8 | 47.7* | -1.2
O=C(c1ccc(OC2CCN(CCc3ccccc3)CC2)cc1)N1CCC[C@H]1CO | -17.0 | nt | nt | nt | nt | 3.3
N/C(=N\OC(=O)c1cc([N+](=O)[O-])ccc1Cl)c1ccccn1 | -52.8 | 1.2 | nt | -2.1 | -4.3 | -5.2
CCn1c(=O)cc(SCC(=O)NCc2ccco2)c2ccccc21 | -2.8 | 55.0* | 45.7* | 3.7 | 11.9 | 10.8
CCCCN(CC)C(=O)CSc1nc2c(sc(=S)n2-c2ccc(OCC)cc2)c(=O)[nH]1 | -0.9 | -1.3 | 5.2 | 1.9 | 3.0 | -3.5
CCOC(=O)c1c(NC(=O)c2ccc(S(=O)(=O)N3CCOCC3)cc2)sc2c1CC(C)(C)NC2(C)C | -35.4 | nt | nt | nt | nt | -6.2
COc1cc(C2C(C#N)=C(N)Oc3cc(O)ccc32)cc(OC)c1OC (configuration not stated) | 4.1 | nt | 21.4* | -2.3 | 1.2 | 0.0
Cc1sc2ncnc(NC3CCN(Cc4ccccc4)CC3)c2c1C | -7.4 | -4.8 | 4.0 | 32.5* | 33.9* | 16.3
O=C(/C=C/c1ccco1)Nc1nnc(-c2ccco2)s1 | -11.2 | 12.5 | 8.2* | -3.4 | 0.8 | 4.5
CS(=O)(=O)Nc1ccc(C(=O)Nc2cccc([N+](=O)[O-])c2)cc1 | -30.9 | -1.0 | 3.8 | 4.8 | 3.6 | 4.3
CCOC(=O)COc1ccc2c(C#N)c3ccccn3c2c1 | -23.3 | -0.5 | 1.5 | -2.2 | 2.2 | -0.5
CCOC(=O)c1cnc2sc3c(n2c1=O)CCCC3 | 6.5 | -4.4 | 2.7 | 71.7* | 63.9* | 12.0
COc1cccc(-c2csc(N3CCN(C(=S)Nc4ccc(Cl)cc4)CC3)n2)c1 | -9.7 | 1.1 | 3.4 | 38.2* | 38.5* | 6.1
CC1CCC(C(C)C)C(OC(=O)Cn2c(-c3ccc(Br)cc3)[n+](C)c3ccccc32)C1 (configuration not stated) | -3.3 | -3.6 | 3.1 | 101.1* | 86.8* | 1.9
COc1ccc(N/C=C/C(=O)c2ccccc2)cc1 | 35.8 | nt | nt | nt | nt | -3.4
CC1=C([N+](=O)[O-])C(c2ccccc2)NC(=O)N1 (configuration not stated) | -19.8 | nt | nt | nt | nt | -0.7
O=C(CCSCCC(=O)Nc1ccccc1F)Nc1ccccc1F | -19.7 | -4.1 | 3.2 | 1.6 | 4.3 | 2.9
CC(C)OC(=O)c1cc(C(=O)c2cc(Br)ccc2O)coc1=N | -7.9 | -0.5 | 2.7 | -0.2 | 0.0 | 0.9
SMILES | KLF5 inh | bCat nuc transl | MT stabilizer | Ba/F3 V617F tox | BaF3 tox | IEC-6 cytotox
CC[n+]1c(/C=C/N(C)c2ccccc2)oc2ccc(F)cc21 | 21.8 | -2.9 | 4.8 | 79.2* | 71.6* | 5.9
O=C(Cn1c(-c2ccccc2)c[n+]2ccsc12)c1ccccc1 | 12.6 | 1.5 | 9.2 | 69.5* | 60.2* | 3.3
C=CCNc1nc2c(c(=O)n(C)c(=O)n2C)n1Cc1ccc(F)cc1 | -40.2 | -1.3 | 2.5 | 40.0* | 39.9* | -1.4
CC(=O)Nc1sc(NC(=O)c2ccc([N+](=O)[O-])cc2)nc1-c1cccs1 | -5.1 | 0.3 | nt | 11.1 | 45.7* | 8.0
O=C(N/N=C(\c1ccccc1)c1ccccn1)c1cccc([N+](=O)[O-])c1 | 67.4* | 0.4 | 3.5 | 99.0* | 91.2* | 89.0*
CSc1ccc(/C=C(\NC(=O)c2ccc(C)cc2)C(=O)NN)cc1 | -15.9 | -0.5 | nt | 12.8 | 56.8* | -4.0
Cc1ccc(/C=C/C(=O)NCCc2ccccc2)o1 | -33.6 | nt | nt | nt | nt | -0.6
O=C(Nc1ccccc1)c1ccc(-c2ccc(Br)cc2)o1 | -21.1 | nt | 1.1 | -3.0 | -1.1 | 9.3
COc1ccc(OCCSc2nnc(-c3ccoc3C)n2C)cc1 | -23.1 | -4.3 | 3.8 | 1.1 | 3.4 | 3.3
CC1=C(C#N)C(c2ccccc2)C2=C(N1)c1ccccc1C2=O (configuration not stated) | 6.7 | -4.2 | 23.6* | -2.8 | 3.0 | 5.9
Cc1nc2c3cc(F)ccc3n(CCN3CCCCC3)c2s1 | -3.9 | 49.1 | 14.5* | -0.6 | 5.4 | 14.9
CCOc1ccccc1CNC(CC)CO (configuration not stated) | 3.8 | -4.9 | 3.2 | 2.3 | 6.6 | 8.3
C#CC[N+]1(CC#Cc2ccc(C)cc2)CCCCC1 | -28.8 | -3.3 | 2.2 | 69.4* | 66.0* | -2.9
CCOC(=O)c1ccccc1NC(=O)COC(=O)CCC(=O)c1ccccc1 | -17.8 | nt | nt | nt | nt | -6.7
CCn1c2ccccc2c2cc(NC(=O)c3cccc([N+](=O)[O-])c3C)ccc21 | -27.4 | -1.7 | 14.4* | -1.9 | 0.2 | 4.6
COc1cc2ccccc2cc1C(=O)Nc1ccc(Cc2ccncc2)cc1 | -25.9 | 2.8 | 49.7* | -1.9 | 7.7 | -5.3
Cc1ccc(NC(=O)c2ccc(NS(=O)(=O)c3c(C)noc3C)cc2)cc1C | -32.7 | -0.9 | 3.8 | 0.1 | 1.6 | 5.6
COc1cccc(C2C=C(c3ccc(OC)cc3OC)Nc3nnnn32)c1 (configuration not stated) | 34.7 | nt | 30.1* | -3.7 | 1.8 | 0.1
COC1CCCN(Cc2cn(C)nc2-c2ccc(Oc3ccccc3)cc2)C1 (configuration not stated) | 15.6 | 2.3 | 2.6 | 3.8 | 7.4 | 3.9
CCc1nnc(NC(=O)/C=C/c2ccco2)s1 | -13.1 | -2.6 | 3.9 | 0.8 | 2.2 | 6.3
CCOC(=O)CCS(=O)(=O)c1nc(-c2ccccc2)cc(C(F)(F)F)n1 | -13.2 | -1.4 | 2.5 | 39.2* | 6.6 | 7.9
C=CCc1cc(Cl)ccc1OCCNCCCOC | -25.9 | -1.8 | 3.7 | 3.7 | 91.5* | -6.5
COc1cccc(C2=NOC(C(=O)NCc3ccccc3)C2)c1 (configuration not stated) | -29.7 | 131.1* | 18.9* | 1.6 | 4.9 | 9.6
CCCCCCCNC1=CC(=O)CC(c2ccccc2)C1 (configuration not stated) | -8.3 | 16.1 | 12.0* | 27.8* | 36.4* | -1.4
O=C(NCc1cccnc1)c1ccc(COc2ccccc2Br)o1 | -2.5 | -0.9 | 5.7 | 4.1 | 7.6 | 15.0
CS(=O)(=O)c1nc(-c2ccc(F)cc2)cc(C(F)(F)F)n1 | -40.5 | -0.5 | 2.4 | 14.9 | 8.4 | 25.1*

Screening data (PubChem)
